The source of these data is ChEMBL document CHEMBL1132183 (J Med Chem, 1999).

For experiment [1], the target named is T1, Alpha-1D adrenergic receptor (Homo sapiens, UniProt P25100).
T1 sequence (P25100 whole entry): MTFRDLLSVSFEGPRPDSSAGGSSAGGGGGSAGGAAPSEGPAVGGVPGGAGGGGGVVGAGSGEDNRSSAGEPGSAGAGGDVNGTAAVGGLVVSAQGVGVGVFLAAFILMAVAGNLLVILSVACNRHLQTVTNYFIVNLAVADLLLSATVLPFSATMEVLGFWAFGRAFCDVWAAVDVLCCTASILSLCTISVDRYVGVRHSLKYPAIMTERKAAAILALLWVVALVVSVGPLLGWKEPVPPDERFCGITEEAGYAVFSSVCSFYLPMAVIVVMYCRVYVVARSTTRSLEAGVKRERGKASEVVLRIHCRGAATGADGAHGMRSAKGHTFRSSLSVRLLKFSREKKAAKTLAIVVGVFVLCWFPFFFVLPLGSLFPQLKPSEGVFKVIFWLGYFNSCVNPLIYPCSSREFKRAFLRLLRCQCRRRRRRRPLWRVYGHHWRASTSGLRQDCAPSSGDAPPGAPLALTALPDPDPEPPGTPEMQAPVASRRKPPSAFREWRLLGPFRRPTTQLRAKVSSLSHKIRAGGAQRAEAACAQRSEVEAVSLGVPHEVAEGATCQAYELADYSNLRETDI
In words: Ability to displace [3H]prazosin from human cloned Alpha-1D adrenergic receptor. Summed up:
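Competition binding at cloned human α1 subtypes stably expressed in CHO cells: membranes (30 μg protein) incubated 30 min at 25 °C in 50 mM Tris-HCl pH 7.4 with 0.1–0.4 nM [3H]prazosin and competitor (1 pM–10 μM). Nonspecific binding with 10 μM phentolamine; filtration and scintillation counting. Ki by Cheng–Prusoff; 2–3 experiments in triplicate.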

In experiment [2] the target is T2, Alpha-1D adrenergic receptor (Rattus norvegicus) (UniProt P23944).
T2 sequence (whole entry): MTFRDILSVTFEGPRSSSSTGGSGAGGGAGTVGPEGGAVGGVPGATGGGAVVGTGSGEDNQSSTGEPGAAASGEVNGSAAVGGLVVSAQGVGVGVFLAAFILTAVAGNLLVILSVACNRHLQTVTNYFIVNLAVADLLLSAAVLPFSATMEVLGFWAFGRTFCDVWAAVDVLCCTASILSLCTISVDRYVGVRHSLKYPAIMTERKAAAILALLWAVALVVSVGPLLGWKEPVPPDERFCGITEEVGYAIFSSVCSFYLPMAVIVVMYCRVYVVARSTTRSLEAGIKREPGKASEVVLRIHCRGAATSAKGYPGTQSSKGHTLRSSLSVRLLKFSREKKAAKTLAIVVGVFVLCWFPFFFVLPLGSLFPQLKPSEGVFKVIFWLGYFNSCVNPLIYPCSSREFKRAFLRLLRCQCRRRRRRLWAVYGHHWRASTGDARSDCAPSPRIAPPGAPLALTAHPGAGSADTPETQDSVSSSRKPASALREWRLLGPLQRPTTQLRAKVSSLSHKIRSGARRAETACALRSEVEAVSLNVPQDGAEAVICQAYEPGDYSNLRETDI
Briefly: Eudisimic ratio(ER) is the antilog of the defference between the pKb and pD2 values against alpha-1D-adrenoceptor subtype. It counts as functional. Summed up:
(§1)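 Eudismic ratio is the antilog of the difference between the pKb (functional α1 tissue assays) or pD2 (5-HT1A [35S]GTPγS stimulation) of the eutomer and that of its distomer.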

Experiment [3] concerns the target T3, 5-hydroxytryptamine receptor 1A (Homo sapiens) (UniProt P08908).
T3 sequence (whole entry): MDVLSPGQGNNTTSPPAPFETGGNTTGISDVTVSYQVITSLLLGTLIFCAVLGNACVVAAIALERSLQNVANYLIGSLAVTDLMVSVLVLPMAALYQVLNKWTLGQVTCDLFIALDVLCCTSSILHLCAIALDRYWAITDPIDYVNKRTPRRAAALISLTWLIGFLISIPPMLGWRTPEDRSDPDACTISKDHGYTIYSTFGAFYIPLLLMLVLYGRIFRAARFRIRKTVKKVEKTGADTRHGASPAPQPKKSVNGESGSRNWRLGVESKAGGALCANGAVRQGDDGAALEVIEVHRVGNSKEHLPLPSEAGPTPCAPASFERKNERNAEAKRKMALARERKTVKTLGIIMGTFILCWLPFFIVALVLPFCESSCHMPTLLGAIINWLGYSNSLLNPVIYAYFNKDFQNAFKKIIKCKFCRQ
In words: Eudisimic ratio(ER) is the antilog of the difference between the pKb and pD2 values against 5-hydroxytryptamine 1A receptor. It counts as functional. The procedure, abridged:
as §1

Experiment [4] concerns the target T2, Alpha-1D adrenergic receptor (Rattus norvegicus). Briefly: Eudisimic ratio(ER) is the antilog of the defference between the pKb and pD2 values against Alpha-1D adrenergic receptor subtype. It counts as functional. Summed up: as §1

In the case of `O[C@@H]1[C@H](NC[C@H]2COc3ccccc3O2)CC[C@H]1Oc1ccccc1`, the affinity in experiment [1], expressed as Ki, was 7.94 nM. Moreover, the ER in experiment [2] was found to be 33.

As to `O[C@H]1[C@@H](NC[C@H]2COc3ccccc3O2)CC[C@@H]1Oc1ccccc1`, the ER in experiment [3] stood at 27; in experiment [4], 7.
